Active and inactive are the calls of the source. The calls are words filed in the database; no cut-off is given here.
Key:
[1] = Binding affinity to 5'-FAM/3'-TAMRA labeled k-RAS21R 21-mer G-quadruplex DNA (unknown origin) assessed as change in melting temperature at 4 uM after 12 hrs by TR-FRET assay
In short: (§1)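 Dual-labeled FAM/TAMRA oligos diluted to 800 nM in 60 mM potassium cacodylate (pH 7.2), annealed 10 min at 85 °C and cooled to room temperature. Mixed 1:1 with ligand at […] in the same buffer. Equilibrated at least 12 h at 4 °C. ΔT1/2 taken as melting temperature with minus without ligand, in triplicate, averaged.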

[2] = Binding affinity to 5'-FAM/3'-TAMRA labeled c-MYC 22-mer G-quadruplex DNA (unknown origin) assessed as change in melting temperature at 4 uM after 12 hrs by TR-FRET assay; in short: as §1
[3] = system: MDA-MB-231; test: Binding affinity to c-MYC G-quadruplex DNA in human MDA-MB-231 cells assessed as inhibition of c-MYC protein expression at 27.25 uM incubated for 24 hrs by Western blot analysis relative to control; assay type: cell-based
In short: (§2)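 MDA-MB-231 cells, grown in DMEM with 10% heat-inactivated FBS at 37 °C and 5% CO2, exposed for 6 or 24 h; DMSO vehicle as comparator. Cells harvested, PBS-washed, lysed in RIPA with protease inhibitors. Blots probed with c-MYC antibody (1:1000) and HRP anti-rabbit IgG (1:10,000), β-actin as loading control. Densitometry given as percent of vehicle at each time point.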

[4] = Binding affinity to c-MYC2345 G-quadruplex DNA (unknown origin) at 150 uM incubated for 2 hrs by 1H NMR method
[5] = Binding affinity to c-kit1 22-mer G-quadruplex DNA (unknown origin) at 150 uM incubated for 2 hrs by 1H NMR method
[6] = Binding affinity to 5'-FAM/3'-TAMRA labeled F21T 21-mer G-quadruplex DNA (unknown origin) assessed as change in melting temperature at 4 uM after 12 hrs by TR-FRET assay; in short: as §1
[7] = Antiproliferative activity against human OVCAR3 cells after 72 hrs by WST-1 assay; assay type: functional; settings: OVCAR-3, 72 h
In short: (§3)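 Cells seeded in 96-well plates the afternoon before treatment, at numbers keeping them in log-phase growth; about 18 h later, compounds semi-serially diluted in DMSO then growth medium and added. Incubation 72 h, then WST-1 added and plates read after 4 more hours at 37 °C. GI50 derived from curve fits; viability expressed relative to DMSO control.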

[8] = Antiproliferative activity against human MCR5A cells after 72 hrs by WST-1 assay; assay type: cell-based
In short: (§4)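 Cells seeded the afternoon before treatment at densities giving log-phase growth; about 18 h later compounds, semi-serially diluted in DMSO then growth medium, were added. After 72 h WST-1 was added, with a further 4 h at 37 °C before plate reading. GI50 values were calculated from the curves. NBM was grown in RPMI; MCR5A was handled per ATCC.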

[9] = Binding affinity to 5'-FAM/3'-TAMRA labeled 26-mer duplex DNA (unknown origin) assessed as change in melting temperature at 4 uM after 12 hrs by TR-FRET assay
[10] = Antiproliferative activity against human bone marrow cells after 72 hrs by WST-1 assay; assay type: cell-based, Bone marrow cell; in short: as §4
[11] = system: MDA-MB-231; test: Antiproliferative activity against human MDA-MB-231 cells after 72 hrs by WST-1 assay; assay type: functional; settings: MDA-MB-231, 72 h; in short: as §3
[12] = Antiproliferative activity against human PC3 cells after 72 hrs by WST-1 assay; assay type: functional; settings: PC-3, 72 h; in short: as §3
[13] = Binding affinity to 5'-FAM/3'-TAMRA labeled c-kit2 26-mer G-quadruplex DNA (unknown origin) assessed as change in melting temperature at 4 uM after 12 hrs by TR-FRET assay; in short: as §1
[14] = Stabilization of c-MYC template Pu27-13,14 mutant DNA (unknown origin) assessed as inhibition of Taq polymerase-mediated polymerization/extension of Pu27-13,14 mutant and Pu27rev oligomers at 100 uM preincubated for 6 hrs followed by Taq polymerase addition by PCR stop assay
[15] = system: MDA-MB-231; test: Cytotoxicity against human MDA-MB-231 cells assessed as reduction in cell viability at 27.25 uM after 24 hrs by […]; settings: mda-mb-231, 24 h
[16] = Stabilization of c-MYC template Pu27 mutant DNA (unknown origin) assessed as inhibition of Taq polymerase-mediated polymerization/extension of Pu27 mutant and Pu27rev oligomers at 1 to 100 uM preincubated for 6 hrs followed by Taq polymerase addition by PCR stop assay
[17] = system: MDA-MB-231; test: Binding affinity to c-MYC G-quadruplex DNA in human MDA-MB-231 cells assessed as inhibition of c-MYC protein expression at 27.25 uM incubated for 6 hrs by Western blot analysis relative to control; assay type: cell-based; in short: as §2
[18] = target: Telomerase reverse transcriptase (Homo sapiens) (UniProt O14746); test: Inhibition of telomerase activity in human MDA-MB-231 cells using amplifour TS primer at 11 uM preincubated for 48 to 72 hrs followed by primer addition measured after 30 mins by fluorescence plate reader analysis relative to control; assay type: cell-based
Telomerase reverse transcriptase (Homo sapiens), sequence (O14746 whole entry): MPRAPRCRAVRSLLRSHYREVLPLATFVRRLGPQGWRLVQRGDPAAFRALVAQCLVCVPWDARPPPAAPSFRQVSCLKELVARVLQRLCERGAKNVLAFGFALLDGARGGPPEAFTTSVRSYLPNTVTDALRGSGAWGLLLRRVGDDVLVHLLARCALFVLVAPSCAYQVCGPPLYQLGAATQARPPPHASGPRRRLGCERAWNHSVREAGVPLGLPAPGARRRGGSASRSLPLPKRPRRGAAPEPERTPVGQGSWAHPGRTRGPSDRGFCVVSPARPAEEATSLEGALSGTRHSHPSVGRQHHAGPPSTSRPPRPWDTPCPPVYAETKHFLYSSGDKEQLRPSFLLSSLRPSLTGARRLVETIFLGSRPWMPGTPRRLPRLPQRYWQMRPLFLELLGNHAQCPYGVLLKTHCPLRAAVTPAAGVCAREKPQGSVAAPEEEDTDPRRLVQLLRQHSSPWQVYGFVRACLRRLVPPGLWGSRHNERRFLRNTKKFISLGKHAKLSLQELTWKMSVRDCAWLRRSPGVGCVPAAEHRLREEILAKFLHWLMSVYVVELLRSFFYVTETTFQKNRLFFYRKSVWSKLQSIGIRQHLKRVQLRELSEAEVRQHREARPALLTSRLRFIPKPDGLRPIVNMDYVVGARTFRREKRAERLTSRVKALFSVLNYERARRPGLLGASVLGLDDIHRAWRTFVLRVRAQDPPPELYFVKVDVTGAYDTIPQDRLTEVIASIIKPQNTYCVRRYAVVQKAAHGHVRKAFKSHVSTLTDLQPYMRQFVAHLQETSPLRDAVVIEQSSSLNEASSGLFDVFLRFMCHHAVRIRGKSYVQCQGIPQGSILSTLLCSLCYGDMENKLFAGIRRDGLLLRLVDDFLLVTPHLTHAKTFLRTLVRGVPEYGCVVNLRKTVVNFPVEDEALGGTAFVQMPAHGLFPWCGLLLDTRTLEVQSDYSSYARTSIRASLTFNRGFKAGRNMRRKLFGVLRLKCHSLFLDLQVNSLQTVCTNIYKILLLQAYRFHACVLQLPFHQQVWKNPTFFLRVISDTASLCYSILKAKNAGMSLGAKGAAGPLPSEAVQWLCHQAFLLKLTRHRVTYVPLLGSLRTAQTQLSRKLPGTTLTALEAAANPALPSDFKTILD
In short: (§5)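 MDA-MB-231 seeded at 2 × 10^5 cells per T-25 flask the evening before, then treated with vehicle or compound for 48 or 72 h. Harvested cells lysed in CHAPS buffer with RNase inhibitor, 30 min on ice; supernatant kept after 12,000 × g spin. TRAPeze XL fluorescence assay used 1000 cell-equivalents, 30 min at 30 °C; TPG units from product/internal-standard ratio; inhibition relative to untreated cells.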

[19] = Stabilization of c-MYC pu27 G-quadruplex DNA (unknown origin) assessed as inhibition of Taq polymerase-mediated polymerization/extension of Pu27 and Pu27rev oligomers at 100 uM preincubated for 6 hrs followed by Taq polymerase addition by PCR stop assay
[20] = Binding affinity to 5'-FAM/3'-TAMRA labeled c-MYC 22-mer G-quadruplex DNA (unknown origin) at 4 uM in presence of 26-mer duplex DNA by TR-FRET assay
[21] = Binding affinity to 8-bp AT rich duplex DNA (unknown origin) at 150 uM incubated for 2 hrs by 1H NMR method
[22] = target: Telomerase reverse transcriptase (Homo sapiens) (UniProt O14746); test: Inhibition of telomerase activity in human MDA-MB-231 cells using amplifour TS primer preincubated for 48 to 72 hrs followed by primer addition measured after 30 mins by fluorescence plate reader analysis relative to control; assay type: cell-based
In short: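 MDA-MB-231 cells, 2 × 10⁵ per T-25 flask, were treated the next morning with vehicle or compound at 0.5×, 1×, 2× or 4× GI50. After 48 or 72 h they were lysed in CHAPS buffer with RNase inhibitor on ice for 30 min. Lysate (1000 cell-equivalents) went into a fluorescent TRAP reaction at 30 °C for 30 min. TPG units were taken against an internal standard, and inhibition was expressed relative to untreated cells.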

[23] = system: MDA-MB-231; test: Binding affinity to c-MYC G-quadruplex DNA in human MDA-MB-231 cells assessed as inhibition of c-MYC protein expression at 19.5 uM incubated for 6 hrs by Western blot analysis relative to control; assay type: cell-based; in short: as §2
[24] = target: Telomerase reverse transcriptase (Homo sapiens) (UniProt O14746); test: Inhibition of telomerase activity in human MDA-MB-231 cells using amplifour TS primer at 12.4 uM preincubated for 48 hrs followed by primer addition measured after 30 mins by fluorescence plate reader analysis relative to control; assay type: cell-based; in short: as §5
[25] = Antiproliferative activity against human bone marrow cells assessed as cell viability at 20 uM after 72 hrs by WST-1 assay relative to control; assay type: cell-based; settings: read-out: Activity; in short: as §3
[26] = target: Telomerase reverse transcriptase (Homo sapiens) (UniProt O14746); test: Inhibition of telomerase activity in human MDA-MB-231 cells using amplifour TS primer at 12.4 uM preincubated for 72 hrs followed by primer addition measured after 30 mins by fluorescence plate reader analysis relative to control; assay type: cell-based; in short: as §5
[27] = system: MDA-MB-231; test: Binding affinity to c-MYC G-quadruplex DNA in human MDA-MB-231 cells assessed as inhibition of c-MYC protein expression at 19.5 uM incubated for 24 hrs by Western blot analysis relative to control; assay type: cell-based; in short: as §2
[28] = Antiproliferative activity against human MCR5A cells assessed as cell viability at 20 uM after 72 hrs by WST-1 assay relative to control; assay type: cell-based; settings: read-out: Activity; in short: as §3
[29] = Stabilization of c-MYC Pu27 G-quadruplex DNA (unknown origin) assessed as inhibition of Taq polymerase-mediated polymerization/extension of Pu27 and Pu27rev oligomers at 25 uM preincubated for 6 hrs followed by Taq polymerase addition by PCR stop assay
In short: (§6)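 Each 25 µL PCR mix held 1x buffer, 5 µM template (Pu27, Pu27-13,14 or Pu-mutant) and 5 µM Pu27rev, plus ligand at various concentrations, and was held at 4 °C for 6 h. Then 200 µM dNTPs and 5 U Taq were added. Cycling: 94 °C 3 min, then 20 cycles of 94 °C 30 s, 58 °C 30 s and 72 °C 30 s. Reactions without compound served as control.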

[30] = system: MDA-MB-231; test: Binding affinity to c-MYC G-quadruplex DNA in human MDA-MB-231 cells assessed as inhibition of c-MYC protein expression at 111.5 uM incubated for 24 hrs by Western blot analysis relative to control; assay type: cell-based
In short: (§7)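 MDA-MB-231 cells were grown in DMEM with 10% heat-inactivated FBS at 37 °C and 5% CO2, then treated with DMSO vehicle or compound for 2, 6 or 24 h. Cells were washed in PBS and lysed in RIPA buffer with protease inhibitors. Blots were probed with anti-c-MYC (1:1000) and HRP anti-rabbit IgG (1:10,000), with β-actin as loading control. Band density is given as percent of vehicle at each time point.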

[31] = system: MDA-MB-231; test: Binding affinity to c-MYC G-quadruplex DNA in human MDA-MB-231 cells assessed as inhibition of c-MYC protein expression at 22.3 uM incubated for 24 hrs by Western blot analysis relative to control; assay type: cell-based; in short: as §7
[32] = target: Telomerase reverse transcriptase (Homo sapiens) (UniProt O14746); settings: MDA-MB-231, 25 uM
[33] = Stabilization of c-MYC template Pu27 mutant DNA (unknown origin) assessed as inhibition of Taq polymerase-mediated polymerization/extension of Pu27 mutant and Pu27rev oligomers at 10 uM preincubated for 6 hrs followed by Taq polymerase addition by PCR stop assay; in short: as §6
[34] = Stabilization of c-MYC template Pu27-13,14 mutant DNA (unknown origin) assessed as inhibition of Taq polymerase-mediated polymerization/extension of Pu27-13,14 mutant and Pu27rev oligomers at 10 uM preincubated for 6 hrs followed by Taq polymerase addition by PCR stop assay; in short: as §6
[35] = system: MDA-MB-231; test: Binding affinity to c-MYC G-quadruplex DNA in human MDA-MB-231 cells assessed as inhibition of c-MYC protein expression at 22.3 uM incubated for 6 hrs by Western blot analysis relative to control; assay type: cell-based; in short: as §7
[36] = target: Telomerase reverse transcriptase (Homo sapiens) (UniProt O14746); settings: MDA-MB-231, 25 uM; remark: listed apart in the source

SMILES: N=C(N)c1ccc(/N=N/Nc2cccc(C#Cc3ccc(F)cc3)c2)cc1
- ΔTm [1]: 6.9 °C
- ΔTm [2]: 8.6 °C
- inhibition [3]: 67%
- Activity [4]: Active
- Activity [5]: Active
- ΔTm [6]: < 5 °C
- GI50 [7]: 5 µM
- GI50 at 72 h [8]: 8.3 µM
- ΔTm [9]: < 5 °C
- GI50 at 72 h [10]: 5.6 µM
- GI50 [11]: 5.5 µM
- GI50 [12]: 5.3 µM
- ΔTm [13]: 5.67 °C
- inhibition [14]: inactive
- Activity [15]: Toxic
- inhibition [16]: inactive
- inhibition [17]: 40%
- inhibition [18]: < 50%
- inhibition [19]: Active
- Activity [20]: inactive
- Activity [21]: inactive
- inhibition [22]: Dose-dependent effect

SMILES: N=C(N)c1ccc(/N=N/Nc2ccccc2C#Cc2ccc(F)cc2)cc1
- ΔTm [1]: 2.7 °C
- ΔTm [2]: 8.8 °C
- inhibition [23]: inactive
- Activity [4]: Active
- Activity [5]: Active
- inhibition [24]: 20%
- ΔTm [6]: < 5 °C
- viability at 72 h, 20 µM [25]: ≥ 75%
- GI50 [7]: 9.5 µM
- ΔTm [9]: < 5 °C
- GI50 [11]: 6.2 µM
- GI50 [12]: 7.4 µM
- ΔTm [13]: 5.12 °C
- inhibition [14]: inactive
- inhibition [16]: inactive
- inhibition [26]: 30%
- inhibition [19]: Active
- Activity [20]: inactive
- Activity [21]: inactive
- inhibition [27]: 100%
- viability at 72 h, 20 µM [28]: ≥ 75%

SMILES: C[n+]1ccc(-c2c3nc(c(-c4cc[n+](C)cc4)c4ccc([nH]4)c(-c4cc[n+](C)cc4)c4ccc([nH]4)c(-c4cc[n+](C)cc4)c4nc2C=C4)C=C3)cc1
- ΔTm [1]: 46.7 °C
- ΔTm [2]: 24.1 °C
- inhibition [29]: Active
- inhibition [30]: 100%
- inhibition [31]: 92%
- ΔTm [6]: < 5 °C
- ΔTm [9]: < 5 °C
- inhibition [32]: 60%
- inhibition [33]: Active
- inhibition [34]: Active
- inhibition [35]: 40%
- inhibition [36]: 80%
- inhibition [22]: Dose-dependent effect
